Measurements as given in ChEMBL document CHEMBL3861990, “Elaboration of a proprietary thymidylate kinase inhibitor motif towards anti-tuberculosis agents” (Bioorg Med Chem, 2016).

Experiment: Inhibition of recombinant Mycobacterium tuberculosis TMPK using dTMP as substrate measured after 1 min in presence of ATP/pyruvate kinase/lactate dehydrogenase/nucleoside diphosphate kinase by coupled spectrophotometric assay
Outline: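 Medium: 50 mM Tris-HCl pH 7.4, 50 mM KCl, 2 mM MgCl2, 0.2 mM NADH, 1 mM phosphoenolpyruvate, and 2 units each of LDH, pyruvate kinase and NDP kinase. ATP fixed at 0.5 mM and dTMP at 0.05 mM. Analogues varied from 0.01 to 1 mM. Result reported as Ki.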
In the case of `Nc1nc(=O)n([C@H]2C[C@H](O)[C@@H](CO)O2)cc1Br`, the Ki is reported as 5 µM. Molecule `Cc1cn([C@H]2CCN(Cc3cccc(Oc4ccccc4)c3)C2)c(=O)[nH]c1=O` has a Ki of 7.8 µM. With `Cc1cn([C@@H]2CCCN(Cc3ccc(Oc4ccccc4)cc3)C2)c(=O)[nH]c1=O` the Ki was 138 µM. `Cc1cn([C@@H]2CCN(Cc3cccc(Oc4ccccc4)c3)C2)c(=O)[nH]c1=O` gave a Ki of 8.2 µM. For `Cc1cn([C@H]2CCCN(Cc3ccc(Oc4ccccc4)cc3)C2)c(=O)[nH]c1=O`, the Ki was 21.5 µM. With `Cc1cn(CC2CCN(Cc3cccc(Oc4ccccc4)c3)C2)c(=O)[nH]c1=O` (racemic) the Ki was 111 µM. In the case of `Cc1cn(CC2CCN(Cc3ccc(Oc4ccccc4)cc3)C2)c(=O)[nH]c1=O` (racemic), the Ki is reported as 267 µM. `Cc1cn(C2CCCN(Cc3ccc(Oc4ccccc4)cc3)C2)c(=O)[nH]c1=O` (racemic) gave a Ki of 22.3 µM. In the case of `Cc1cn(C2CCCN(C(=O)c3ccc(Oc4ccccc4)cc3)C2)c(=O)[nH]c1=O` (racemic), the Ki is reported as 14.4 µM. `Cc1cn(CC2CCCN(Cc3cccc(Oc4ccccc4)c3)C2)c(=O)[nH]c1=O` (racemic) showed a Ki of 186 µM. `Cc1cn(C2CCCN(C(=O)c3cccc(Oc4ccccc4)c3)C2)c(=O)[nH]c1=O` (racemic) gave a Ki of 2.1 µM.

Experiment: Inhibition of recombinant Mycobacterium tuberculosis TMPK expressed in Escherichia coli using dTMP as substrate in presence of ATP/pyruvate kinase/lactate dehydrogenase/nucleoside diphosphate kinase by coupled spectrophotometric assay
Outline: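 Coupled assay read at 334 nm. Medium: 50 mM Tris-HCl pH 7.4, 50 mM KCl, 2 mM MgCl2, 0.2 mM NADH, 1 mM phosphoenolpyruvate, and 2 units each of LDH, pyruvate kinase and NDP kinase. ATP fixed at 0.5 mM and dTMP at 0.05 mM. Analogues varied from 0.01 to 1 mM. Result reported as Ki.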
Work on `Cc1cn(C/C=C\CN2c3cccc4cccc(c34)S2(=O)=O)c(=O)[nH]c1=O` yielded a Ki of 0.27 µM.
